Drawing on ChEMBL document CHEMBL1781905, “Discovery and optimization of N-acyl and N-aroylpyrazolines as B-Raf kinase inhibitors” (Bioorg Med Chem Lett, 2010), this text covers Ratio IC50 and IC50 for seven molecules.

For one assay, the species on record is Homo sapiens. Put plainly: Selectivity ratio of IC50 for wild type human B-Raf to IC50 for human B-Raf V600E mutant.
The target of assay [1] is T1, Receptor-type tyrosine-protein kinase FLT3 (Homo sapiens, UniProt P36888).
T1 sequence (P36888 whole entry): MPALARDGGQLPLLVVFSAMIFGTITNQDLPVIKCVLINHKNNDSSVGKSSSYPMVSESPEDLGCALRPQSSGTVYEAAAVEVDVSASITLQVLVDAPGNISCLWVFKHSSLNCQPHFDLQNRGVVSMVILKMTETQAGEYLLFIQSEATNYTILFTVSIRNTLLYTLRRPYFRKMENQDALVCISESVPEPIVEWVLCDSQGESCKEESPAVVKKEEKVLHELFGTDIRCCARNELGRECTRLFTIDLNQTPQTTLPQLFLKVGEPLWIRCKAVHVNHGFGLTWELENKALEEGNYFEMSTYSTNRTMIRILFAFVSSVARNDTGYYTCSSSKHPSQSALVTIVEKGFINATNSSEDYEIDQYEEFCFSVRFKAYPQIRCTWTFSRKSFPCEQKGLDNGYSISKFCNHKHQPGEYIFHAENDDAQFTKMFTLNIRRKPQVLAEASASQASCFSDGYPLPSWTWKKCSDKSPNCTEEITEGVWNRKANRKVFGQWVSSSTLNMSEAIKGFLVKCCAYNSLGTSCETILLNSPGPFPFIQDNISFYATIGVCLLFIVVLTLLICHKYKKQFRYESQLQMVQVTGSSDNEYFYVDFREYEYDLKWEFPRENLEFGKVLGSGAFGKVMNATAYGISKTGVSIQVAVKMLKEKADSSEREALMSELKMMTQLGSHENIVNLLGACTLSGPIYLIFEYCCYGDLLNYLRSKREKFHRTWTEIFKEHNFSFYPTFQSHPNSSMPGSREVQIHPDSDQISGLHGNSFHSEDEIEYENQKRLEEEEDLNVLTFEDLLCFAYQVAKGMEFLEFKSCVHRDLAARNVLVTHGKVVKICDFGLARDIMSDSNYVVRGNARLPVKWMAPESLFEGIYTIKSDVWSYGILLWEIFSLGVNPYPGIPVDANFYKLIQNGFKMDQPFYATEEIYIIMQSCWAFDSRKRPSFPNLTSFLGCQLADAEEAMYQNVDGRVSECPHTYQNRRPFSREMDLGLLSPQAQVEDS
Put plainly: Inhibition of FLT3.

Assay [2] has as its target T2, Serine/threonine-protein kinase B-raf (Homo sapiens, UniProt P15056, V600E). Put plainly: Inhibition of B-Raf V600E mutant-mediated ERK phosphorylation in human A375 cells after 3 hrs by immunoblotting method. It is filed as cell-based, A-375. Particulars: in the assay text read “whole cell ELISA” for “immunoblotting method”. The procedure, abridged:
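A375 (B-Raf V600E) cells are seeded overnight, then exposed to inhibitors for 3 h at 37 °C. Cells are fixed, permeabilized and blocked overnight. They are probed 1 h with anti-phospho-ERK antibody, then with HRP-linked reagent. The TMB substrate is read as optical density at 650 nm.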

The target in assay [3] is RAC-beta serine/threonine-protein kinase (Homo sapiens, UniProt P31751). Put plainly: Inhibition of AKT2.
In assay [4] the target is Fibroblast growth factor receptor 1 (Homo sapiens, UniProt P11362). Put plainly: Inhibition of FGFR1.
Assay [5] deals with Vascular endothelial growth factor receptor 2 (Homo sapiens, UniProt P35968). Put plainly: Inhibition of KDR.
In assay [6] the target is T2, Serine/threonine-protein kinase B-raf. Put plainly: Inhibition of human B-Raf V600E mutant after 3 hrs. The procedure, abridged: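 Radiometric assay using 20 nM B-Raf V600E. It measures phosphorylation of a biotinylated surrogate peptide by ³³P-ATP in 50 mM HEPES pH 7.5 with 10 mM DTT and 50 mM MnCl₂ at 30 °C for 3 h. The reaction is stopped with 100 mM EDTA, captured 2 h on a streptavidin FlashPlate and scintillation-counted.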

Assay [7] addresses Mast/stem cell growth factor receptor Kit (Homo sapiens, UniProt P10721). Put plainly: Inhibition of KIT2.
Assay [8] has as its target Macrophage colony-stimulating factor 1 receptor (Homo sapiens, UniProt P07333). Put plainly: Inhibition of CSF1R.
Assay [9] concerns the target Cyclin-dependent kinase 1 (Homo sapiens, UniProt P06493). Put plainly: Inhibition of CDK1.
Assay [10] addresses Cyclin-dependent kinase 2 (Homo sapiens, UniProt P24941). Put plainly: Inhibition of CDK2.
Assay [11] concerns the target Tyrosine-protein kinase Lck (Homo sapiens) (UniProt P06239). Put plainly: Inhibition of LCK.
Assay [12] deals with T3, Serine/threonine-protein kinase Chk1 (Homo sapiens, UniProt O14757).
T3 sequence (O14757 whole entry): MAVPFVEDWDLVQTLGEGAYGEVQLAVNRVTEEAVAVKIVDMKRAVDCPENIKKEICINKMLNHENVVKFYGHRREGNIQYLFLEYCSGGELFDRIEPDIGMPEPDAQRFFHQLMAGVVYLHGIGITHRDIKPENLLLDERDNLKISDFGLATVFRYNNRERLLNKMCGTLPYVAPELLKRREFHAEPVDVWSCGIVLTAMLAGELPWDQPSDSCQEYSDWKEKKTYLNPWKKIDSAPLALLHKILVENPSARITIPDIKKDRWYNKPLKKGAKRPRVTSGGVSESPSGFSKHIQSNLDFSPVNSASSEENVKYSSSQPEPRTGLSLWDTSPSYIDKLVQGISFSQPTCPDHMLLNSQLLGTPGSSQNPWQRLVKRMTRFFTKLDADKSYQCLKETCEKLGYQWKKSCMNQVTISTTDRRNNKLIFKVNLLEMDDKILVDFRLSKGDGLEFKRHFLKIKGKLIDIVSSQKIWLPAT
Put plainly: Inhibition of Chk1.

Assay [13] is described as follows: Inhibition of CK2.
The target in assay [14] is Serine/threonine-protein kinase Chk2 (Homo sapiens, UniProt O96017). Put plainly: Inhibition of Chk2.
Assay [15] can be described thus: Inhibition of CAMK2.
A short description of assay [16]: Inhibition of PKA.

pIC50: −log10 of the molar value.

T2 sequence (P15056 2-766 V600E limits assumed): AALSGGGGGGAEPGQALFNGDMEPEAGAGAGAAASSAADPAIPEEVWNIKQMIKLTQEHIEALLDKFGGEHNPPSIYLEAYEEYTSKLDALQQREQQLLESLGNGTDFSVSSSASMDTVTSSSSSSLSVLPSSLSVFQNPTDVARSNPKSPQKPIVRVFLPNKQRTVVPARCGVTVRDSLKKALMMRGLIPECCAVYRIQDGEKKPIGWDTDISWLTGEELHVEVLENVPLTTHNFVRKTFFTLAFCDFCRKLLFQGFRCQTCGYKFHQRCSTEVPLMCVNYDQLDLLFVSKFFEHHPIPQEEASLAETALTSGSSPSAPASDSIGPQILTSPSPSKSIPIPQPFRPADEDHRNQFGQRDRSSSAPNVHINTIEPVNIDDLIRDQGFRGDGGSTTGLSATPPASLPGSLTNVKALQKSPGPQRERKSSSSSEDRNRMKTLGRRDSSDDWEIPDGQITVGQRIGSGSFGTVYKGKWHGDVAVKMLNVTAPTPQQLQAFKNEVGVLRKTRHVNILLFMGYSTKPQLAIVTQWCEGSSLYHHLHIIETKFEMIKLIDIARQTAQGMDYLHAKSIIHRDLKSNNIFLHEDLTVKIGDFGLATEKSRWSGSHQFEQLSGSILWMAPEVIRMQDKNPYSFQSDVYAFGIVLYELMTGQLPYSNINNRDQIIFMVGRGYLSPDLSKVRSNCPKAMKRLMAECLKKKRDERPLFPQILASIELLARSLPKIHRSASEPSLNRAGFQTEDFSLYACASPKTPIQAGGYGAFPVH
Mast/stem cell growth factor receptor Kit, sequence (P10721 whole entry): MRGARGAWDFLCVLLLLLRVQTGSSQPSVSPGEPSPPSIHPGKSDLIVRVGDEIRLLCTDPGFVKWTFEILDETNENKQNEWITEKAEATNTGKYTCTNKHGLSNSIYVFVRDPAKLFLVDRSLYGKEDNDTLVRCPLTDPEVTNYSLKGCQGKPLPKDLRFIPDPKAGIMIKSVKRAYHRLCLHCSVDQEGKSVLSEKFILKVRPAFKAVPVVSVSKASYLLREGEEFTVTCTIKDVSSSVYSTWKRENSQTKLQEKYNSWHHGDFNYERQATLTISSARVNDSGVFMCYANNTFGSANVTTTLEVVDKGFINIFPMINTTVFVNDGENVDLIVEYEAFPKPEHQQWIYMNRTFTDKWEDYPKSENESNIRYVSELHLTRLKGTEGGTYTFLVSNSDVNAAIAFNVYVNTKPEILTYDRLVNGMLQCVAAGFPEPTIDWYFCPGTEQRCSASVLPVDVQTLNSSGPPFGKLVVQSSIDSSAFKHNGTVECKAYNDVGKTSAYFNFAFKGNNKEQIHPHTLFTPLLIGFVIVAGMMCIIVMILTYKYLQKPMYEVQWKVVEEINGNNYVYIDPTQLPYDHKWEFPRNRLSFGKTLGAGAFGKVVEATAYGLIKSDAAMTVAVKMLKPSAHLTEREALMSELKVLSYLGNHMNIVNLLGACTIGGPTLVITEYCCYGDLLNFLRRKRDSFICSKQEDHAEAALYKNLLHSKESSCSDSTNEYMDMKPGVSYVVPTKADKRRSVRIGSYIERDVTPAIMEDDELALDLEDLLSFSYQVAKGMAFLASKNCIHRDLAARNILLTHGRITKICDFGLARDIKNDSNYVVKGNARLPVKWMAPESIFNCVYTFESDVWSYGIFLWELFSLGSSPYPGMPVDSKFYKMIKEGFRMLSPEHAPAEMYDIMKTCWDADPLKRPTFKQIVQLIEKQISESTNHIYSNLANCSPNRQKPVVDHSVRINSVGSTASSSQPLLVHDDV
RAC-beta serine/threonine-protein kinase, sequence (P31751 whole entry): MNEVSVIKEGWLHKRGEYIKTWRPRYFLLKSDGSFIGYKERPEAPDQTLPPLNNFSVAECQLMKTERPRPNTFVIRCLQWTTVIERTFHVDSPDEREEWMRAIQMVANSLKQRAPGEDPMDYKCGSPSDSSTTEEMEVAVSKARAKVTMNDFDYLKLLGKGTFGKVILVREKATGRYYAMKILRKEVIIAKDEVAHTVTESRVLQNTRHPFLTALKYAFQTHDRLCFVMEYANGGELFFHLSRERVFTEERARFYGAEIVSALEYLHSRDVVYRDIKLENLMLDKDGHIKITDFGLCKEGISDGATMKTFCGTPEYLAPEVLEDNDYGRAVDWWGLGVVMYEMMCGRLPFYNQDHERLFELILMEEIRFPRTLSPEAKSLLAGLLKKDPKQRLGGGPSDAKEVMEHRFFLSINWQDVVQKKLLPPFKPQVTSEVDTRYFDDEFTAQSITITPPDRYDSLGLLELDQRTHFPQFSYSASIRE
Fibroblast growth factor receptor 1, sequence (P11362 whole entry): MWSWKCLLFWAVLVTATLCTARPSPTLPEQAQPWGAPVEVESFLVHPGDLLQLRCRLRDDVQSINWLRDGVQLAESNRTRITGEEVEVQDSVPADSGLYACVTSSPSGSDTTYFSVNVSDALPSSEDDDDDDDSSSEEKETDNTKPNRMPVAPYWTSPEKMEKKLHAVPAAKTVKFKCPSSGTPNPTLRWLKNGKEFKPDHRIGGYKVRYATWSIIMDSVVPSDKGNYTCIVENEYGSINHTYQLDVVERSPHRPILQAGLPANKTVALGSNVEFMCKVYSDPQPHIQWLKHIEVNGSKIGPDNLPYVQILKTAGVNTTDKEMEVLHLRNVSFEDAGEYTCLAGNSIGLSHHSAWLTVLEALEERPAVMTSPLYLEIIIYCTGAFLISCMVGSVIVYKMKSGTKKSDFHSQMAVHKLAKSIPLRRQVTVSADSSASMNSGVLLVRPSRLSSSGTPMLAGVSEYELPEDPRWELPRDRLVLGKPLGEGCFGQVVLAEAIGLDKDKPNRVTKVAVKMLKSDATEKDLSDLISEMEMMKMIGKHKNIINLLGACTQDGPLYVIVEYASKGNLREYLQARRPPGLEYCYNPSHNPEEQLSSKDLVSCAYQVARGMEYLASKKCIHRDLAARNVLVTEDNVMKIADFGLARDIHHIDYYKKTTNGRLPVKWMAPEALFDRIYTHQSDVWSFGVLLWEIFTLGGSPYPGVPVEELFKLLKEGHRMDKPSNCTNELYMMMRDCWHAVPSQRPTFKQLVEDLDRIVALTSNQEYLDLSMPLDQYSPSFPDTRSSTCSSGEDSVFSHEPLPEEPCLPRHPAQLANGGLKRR
Macrophage colony-stimulating factor 1 receptor, sequence (P07333 whole entry): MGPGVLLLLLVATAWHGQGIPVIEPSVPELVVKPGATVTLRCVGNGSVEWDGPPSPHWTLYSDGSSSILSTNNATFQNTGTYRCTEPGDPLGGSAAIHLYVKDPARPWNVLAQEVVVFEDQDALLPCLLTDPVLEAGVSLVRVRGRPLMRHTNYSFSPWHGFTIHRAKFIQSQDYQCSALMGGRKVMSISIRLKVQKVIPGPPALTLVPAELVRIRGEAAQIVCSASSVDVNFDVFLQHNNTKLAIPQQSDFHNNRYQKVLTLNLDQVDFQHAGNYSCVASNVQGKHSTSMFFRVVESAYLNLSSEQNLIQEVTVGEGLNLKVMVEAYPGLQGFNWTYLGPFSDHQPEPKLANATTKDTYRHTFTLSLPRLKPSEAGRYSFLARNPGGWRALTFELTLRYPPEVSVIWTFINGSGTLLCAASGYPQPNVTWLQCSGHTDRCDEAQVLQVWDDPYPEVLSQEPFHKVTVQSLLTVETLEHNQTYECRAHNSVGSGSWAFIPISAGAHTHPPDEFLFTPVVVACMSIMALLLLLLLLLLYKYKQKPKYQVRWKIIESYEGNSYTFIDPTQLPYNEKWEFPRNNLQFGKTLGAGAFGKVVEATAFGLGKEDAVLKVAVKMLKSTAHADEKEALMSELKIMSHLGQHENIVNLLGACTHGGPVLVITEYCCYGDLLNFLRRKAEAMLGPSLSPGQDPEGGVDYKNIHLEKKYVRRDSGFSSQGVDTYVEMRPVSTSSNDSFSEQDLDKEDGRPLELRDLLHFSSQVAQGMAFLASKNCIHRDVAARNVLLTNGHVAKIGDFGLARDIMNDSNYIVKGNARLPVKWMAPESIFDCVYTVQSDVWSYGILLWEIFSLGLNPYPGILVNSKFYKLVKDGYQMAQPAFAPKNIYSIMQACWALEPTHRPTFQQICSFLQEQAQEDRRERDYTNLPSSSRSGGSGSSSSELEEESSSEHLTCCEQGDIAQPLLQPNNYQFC
Cyclin-dependent kinase 1, sequence (P06493 whole entry): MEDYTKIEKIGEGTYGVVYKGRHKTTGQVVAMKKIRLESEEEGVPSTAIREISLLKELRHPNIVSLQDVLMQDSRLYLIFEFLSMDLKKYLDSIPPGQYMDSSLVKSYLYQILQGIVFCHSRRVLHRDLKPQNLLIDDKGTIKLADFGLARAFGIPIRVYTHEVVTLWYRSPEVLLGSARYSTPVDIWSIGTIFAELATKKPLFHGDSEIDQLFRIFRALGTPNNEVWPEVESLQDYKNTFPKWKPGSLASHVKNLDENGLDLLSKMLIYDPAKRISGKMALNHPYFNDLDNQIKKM
Tyrosine-protein kinase Lck (Homo sapiens), sequence (P06239 whole entry, looked up): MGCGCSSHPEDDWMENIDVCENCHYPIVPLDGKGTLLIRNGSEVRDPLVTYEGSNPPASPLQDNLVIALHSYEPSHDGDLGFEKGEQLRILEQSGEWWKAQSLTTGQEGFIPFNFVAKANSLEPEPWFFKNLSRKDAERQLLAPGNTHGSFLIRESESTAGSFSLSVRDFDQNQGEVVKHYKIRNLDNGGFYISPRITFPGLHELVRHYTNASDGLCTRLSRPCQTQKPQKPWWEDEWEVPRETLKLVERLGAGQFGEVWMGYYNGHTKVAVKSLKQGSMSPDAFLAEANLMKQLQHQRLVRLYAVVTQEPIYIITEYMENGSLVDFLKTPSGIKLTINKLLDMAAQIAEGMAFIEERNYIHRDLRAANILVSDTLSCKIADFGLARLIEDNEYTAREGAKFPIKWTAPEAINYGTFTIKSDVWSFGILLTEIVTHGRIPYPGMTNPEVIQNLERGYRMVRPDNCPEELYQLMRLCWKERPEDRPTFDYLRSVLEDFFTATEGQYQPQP

In the case of `O=C(c1ccc(-c2cccnc2)s1)N1N=C(c2cccnc2)CC1c1ccccc1O` (stereo not given), the Ratio IC50 in the assay listed under Homo sapiens was below 2.

One may read the pIC50 as the IC50 on a negative log10 scale, so that one unit is a factor of ten. Higher therefore signals a small IC50. On to `O=C(c1ccc[nH]1)N1N=C(c2cccnc2)CC1c1ccccc1O` (stereo not given), for which the pIC50 in assay [1] is below 5.00; in assay [2], 5.70; in assay [3], below 5.00; in assay [4] it was below 5.00; in [5] it was below 5.00; in [6] it was 7.65. For the same molecule, the pIC50 in assay [7] and in [8] was below 5.00 throughout.

On to `O=C(c1ccco1)N1N=C(c2cccnc2)CC1c1ccccc1O` (stereo not given), for which the negative logarithm of the IC50 (pIC50) in assay [1], in assay [9], in assay [10], in assay [4], in assay [11] and in assay [12] was below 5.00 each time. For the same molecule, the pIC50 in assay [13], in assay [5], in assay [14], in assay [15], in assay [16] and in [7] was below 5.00 in each case. In assay [8], this molecule had a negative logarithm of the IC50 (pIC50) below 5.00.

As to `CCOc1cccc2cc(C(=O)N3N=C(c4cccnc4)CC3c3ccccc3O)oc12` (stereo not given), the pIC50 in [1] is below 5.00; in assay [2] it was 5.46; in assay [3] it was below 5.00; in assay [4], below 5.00; in assay [5], below 5.00; in assay [6], 7.59. Moreover, the pIC50 in [7] and in assay [8] was below 5.00 in each case.

Take `O=C(c1cccs1)N1N=C(c2cccnc2)CC1c1ccccc1O` (stereo not given): the pIC50 in assay [1] is below 5.00; in assay [2], 5.82; in assay [3], below 5.00; in assay [4], below 5.00; in [5] it was below 5.00; in [6], 7.62. The pIC50 in assay [7] and in assay [8] was below 5.00 in each case. Also, the Ratio IC50 in the assay listed under Homo sapiens is below 2.

For `O=C(c1ccc(Br)o1)N1N=C(c2cccnc2)CC1c1ccccc1O` (stereo not given), the pIC50 was below 5.00 in [1]; 5.85 in assay [2]; below 5.00 in assay [3]; below 5.00 in assay [4]; below 5.00 in assay [5]; 8.10 in assay [6]. Also, the pIC50 in assay [7] and in assay [8] was below 5.00 in each case.

Consider `O=C(c1cccc(-n2cccn2)c1)N1N=C(c2cccnc2)CC1c1ccccc1O` (stereo not given), for which the pIC50 in [1] is below 5.00; in [2], 5.06; in assay [3], below 5.00; in assay [4] it was below 5.00; in assay [5], below 5.00; in assay [6], 7.38. The negative logarithm of the IC50 (pIC50) in assay [7] and in assay [8] was below 5.00 each time.
